This note sets out measurements from ChEMBL document CHEMBL1136298, “Synthesis of novel C2 and C2-C8 linked pyrrolo[2,1-c][1,4]benzodiazepine-naphthalimide hybrids as DNA-binding agents” (2003).

The subject of experiment [1] is SF-268. The experiment can be described thus: In vitro anticancer activity against SF-268 (CNS) cell line. The class given is functional, Homo sapiens. Summed up: (§1)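 Primary screen in a three-cell-line panel of MCF7 (breast), NCI-H460 (lung) and SF-268 (CNS), with each compound tested as one dose at 10⁻⁴ molar.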
Experiment [2] has as its system MCF7. The experiment can be described thus: In vitro anticancer activity against breast MCF-7 cell line. In kind it is functional, Homo sapiens. Summed up: as §1
Experiment [3] has as its system CCRF-CEM. The experiment can be described thus: In vitro cytotoxic activity against leukemia CCRF-CEM cell line. The class given is functional. Particulars: Homo sapiens.
In experiment [4] the test system is SR. The experiment can be described thus: In vitro cytotoxic activity against SR cell line. The class given is functional. Particulars: Homo sapiens.
Experiment [5] concerns T47D. The experiment can be described thus: In vitro cytotoxic activity against breast T-47D cell line. The class given is functional. To be noted: Homo sapiens.
Experiment [6] has as its system HL-60. The experiment can be described thus: In vitro cytotoxic activity against HL60 (TB) cell line. In kind it is functional. To be noted: Homo sapiens.
Experiment [7] relates to MOLT-4. The experiment can be described thus: In vitro cytotoxic activity against MOLT-4 cell line. Particulars: Homo sapiens.
Experiment [8] concerns NCI-H460. The experiment can be described thus: In vitro anticancer activity against lung NCI-H460 cell line. The class given is functional, Homo sapiens. Summed up: as §1
For experiment [9], the system named is SNB-19. The experiment can be described thus: In vitro cytotoxic activity against central nervous system (CNS) SNB-19 cell line. The class given is functional. Particulars: Homo sapiens.

The term GI50 denotes the concentration giving 50% growth inhibition. A higher GI50 goes with less potent growth inhibition.

Consider `COc1cc2c(cc1OCc1ccccc1)N=C[C@@H]1C/C(=C\C(=O)NCCCN3C(=O)c4cccc5cccc(c45)C3=O)CN1C2=O`, for which the Activity in experiment [1] came out at 1%; in experiment [2] it was 0%; in [8], 0%. In addition, the GI50 is 0.062 µM in experiment [3]; below 0.01 µM in [4]; 0.034 µM in experiment [5]; 0.091 µM in experiment [6]; 0.055 µM in experiment [7]; 0.08 µM in experiment [9].
Regarding `COc1cc2c(cc1OCc1ccccc1)N=C[C@@H]1C/C(=C\C(=O)NCCN3C(=O)c4cccc5cccc(c45)C3=O)CN1C2=O`, the Activity in experiment [1] is reported as 95%; in experiment [2], 89%; in experiment [8] it was 101%.
For `COc1cc2c(cc1OCCCN1C(=O)c3cccc4cccc(c34)C1=O)N=C[C@@H]1C/C(=C\C(=O)NCCCN3C(=O)c4cccc5cccc(c45)C3=O)CN1C2=O` the same measures were 97%, 86% and 102%.
